Here are results for 37 sequences from the array DNA melting data of Ke et al. (doi:10.1101/2024.01.08.574731).

Series [1] is described as follows: folding enthalpy; higher = less favourable; fluorescence melt of hairpins on a sequencing array, two-state fit. As to conditions: sodium 0.088 M. In short, it runs like this:
(§1)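 To match UV melts, fitted temperatures were raised by 9.35 °C. These fits were bootstrapped two-state models that gave melting temperature and folding enthalpy, combined by inverse variance over four replicates. The input was normalised Cy3 fluorescence of library hairpins with annealed Cy3 and quencher oligos on a sequenced MiSeq flow cell, imaged in 50 mM Na-HEPES pH 8.0, 25 mM NaCl in 2.5 °C steps up to 60 °C.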

A short description of series [2]: melting temperature; fluorescence melt of hairpins on a sequencing array, two-state fit, raised by 9.35 °C to match UV melts. Conditions: sodium 0.088 M. In short, it runs like this: as §1

GAGCGCGAAAGCGCCTC ((((((....))).))): in series [1], the folding enthalpy was -7.59 kcal/mol. Also, the Tm in series [2] came out at 58.1 °C.
Taken in the same sequence, the figures for GATCCTACCAGGATC ((((((...)))))) were -39.6 kcal/mol and 54.9 °C.
In the same order, the values of GCATTTGCGAAAGCATGC (((..(((....)))))) are -17.9 kcal/mol and 44.9 °C.
With GATCATCCCAATGATC ((((((....)))))), the folding enthalpy in series [1] was -36.2 kcal/mol. Further, the Tm in series [2] came to 48.2 °C.
Take GCTTCCGGAAACGAAAGC ((((.((....)).)))): the folding enthalpy in series [1] was -29.7 kcal/mol. In series [2], the Tm stood at 43 °C.
GTCCGAGGAAACTCAGAC (((.(((....))).))): in series [1], the folding enthalpy was -21.4 kcal/mol. Moreover, in series [2], the Tm is 35.9 °C.
For the sequence GCTACCCGAAAGGGCAGC (((.(((....))).))), the folding enthalpy in series [1] is -32.9 kcal/mol. Besides, in series [2], the Tm came to 57.8 °C.
GTTGGGACGAAAGTCAAC (((..(((....)))))): the folding enthalpy in series [1] is -19.6 kcal/mol. The Tm in series [2] amounted to 41.5 °C.
Taken in the same sequence, the figures for GTCGATGGAAACATCGAC (((((((....))))))) were -44.8 kcal/mol and 67.3 °C.
Taken in the same sequence, the figures for GAGCACGAAAGTGCACTC ((((((....)))..))) were -11.9 kcal/mol and 58 °C.
Take GGCAAGCGAAAGCTGCC (((.(((....)))))): the folding enthalpy in series [1] is -33.4 kcal/mol. Further, the Tm in series [2] was 68.9 °C.
Taken in the same sequence, the figures for GATCGCAGGGGCGATC ((((((....)))))) were -34.1 kcal/mol and 67.5 °C.
In the same order, the values of GGCGGCGAAAGCCGGGCC ((((((....)))..))) are -10.1 kcal/mol and 58.1 °C.
Taken in the same sequence, the figures for GACCGTGGAAACACGGCC (.(((((....))))).) were -13.2 kcal/mol and 50.9 °C.
As for GATCTTTTAGAAGATC ((((((....)))))), the folding enthalpy in series [1] is -41.8 kcal/mol. Also, in series [2], the Tm was found to be 44.4 °C.
Taken in the same sequence, the figures for GCGATGTTTCGC ((((....)))) were -22.9 kcal/mol and 51.4 °C.
Consider GCAAACGAAAGTTTTTGC ((((((....)))..))), for which the folding enthalpy in series [1] is -16.1 kcal/mol. For the same sequence, in series [2], the Tm was 35.2 °C.
In the same order, the values of GATCGCAGAGGCGATC ((((((....)))))) are -35.8 kcal/mol and 66.8 °C.
Take GCGACCAATCGC ((((....)))): in series [1], the folding enthalpy is -23.6 kcal/mol. The Tm in series [2] was found to be 44 °C.
With GTGCACGGAAACGTACAC (((.(((....))).))), in series [1], the folding enthalpy was -31.8 kcal/mol. In addition, the Tm in series [2] stood at 48.5 °C.
Taken in the same sequence, the figures for GGTTTGACGAAAGTCACC (((..(((....)))))) were -10.6 kcal/mol and 30.4 °C.
In the same order, the values of GATCCTTAGCAGGATC ((((((....)))))) are -38 kcal/mol and 48.8 °C.
GCGTTAAAACGC ((((....)))): the folding enthalpy in series [1] is -21.4 kcal/mol. Further, the Tm in series [2] stood at 50.3 °C.
In the same order, the values of GAAGACGAAAGTCAGTTC ((((((....)))..))) are -15 kcal/mol and 24 °C.
Taken in the same sequence, the figures for GTGTATGGAAACATATAC ((.((((....)))).)) were -37 kcal/mol and 37.8 °C.
Taken in the same sequence, the figures for AGAAACCGAAAGGCTTCT ((((.((....)).)))) were -28.4 kcal/mol and 40.9 °C.
As for GCATATACGAAAGTATGC (((..(((....)))))), in series [1], the folding enthalpy was -22.3 kcal/mol. Further, in series [2], the Tm is 41.5 °C.
As to GCAAGCGAAAGCTGATGC ((((((....)))..))), the folding enthalpy in series [1] is -16.3 kcal/mol. In addition, the Tm in series [2] came to 45.7 °C.
In the case of GCTCAGCGAAAGCATAGC (((..((....))..))), the folding enthalpy in series [1] is -16 kcal/mol. The Tm in series [2] amounted to 38.5 °C.
Taken in the same sequence, the figures for GGCCAGCGAAAGCTGCC (((.(((....)))))) were -16 kcal/mol and 60 °C.
Taken in the same sequence, the figures for GGGTTTACGAAAGTACCC (((..(((....)))))) were -24.2 kcal/mol and 41.2 °C.
In the same order, the values of GGGCTTCCGAAAGGACCC (((..(((....)))))) are -23.4 kcal/mol and 39.9 °C.
In the case of GCGGGGACCCGC ((((....)))), the folding enthalpy in series [1] is -26.3 kcal/mol. Besides, the Tm in series [2] was 68.3 °C.
Turning to GGAATAGAAATATTCC ((((((....)))))), the folding enthalpy in series [1] is -29.3 kcal/mol. Moreover, the Tm in series [2] was 41.7 °C.
In the same order, the values of GATCTAGCTTAGATC ((((((...)))))) are -29.4 kcal/mol and 38.1 °C.
In the same order, the values of GAGACGGGAAACCGTCCC (.(((((....))))).) are -11.5 kcal/mol and 43.8 °C.
GATTCGGGAAACCGAATC (((((((....))))))): in series [1], the folding enthalpy was -47.5 kcal/mol. Also, the Tm in series [2] was found to be 60.4 °C.
